# According to PubChem BioAssay AID623869 (Vanderbilt High Throughput Screening Facility, 2012):
# Among all 2,100 compounds or so, about 75 (4%) were called active.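 How the source made its calls: active means calcium fluorescence trace judged by eye to show a response, as agonist, enhancer of the glutamate response, or inhibitor; inactive means trace judged by eye to show no response.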 Many of the other results were omitted from the sample, so actives are more common in it than they were.
# Target: Metabotropic glutamate receptor 8 (Rattus norvegicus) (UniProt P70579)
# Sequence (P70579 whole entry, looked up): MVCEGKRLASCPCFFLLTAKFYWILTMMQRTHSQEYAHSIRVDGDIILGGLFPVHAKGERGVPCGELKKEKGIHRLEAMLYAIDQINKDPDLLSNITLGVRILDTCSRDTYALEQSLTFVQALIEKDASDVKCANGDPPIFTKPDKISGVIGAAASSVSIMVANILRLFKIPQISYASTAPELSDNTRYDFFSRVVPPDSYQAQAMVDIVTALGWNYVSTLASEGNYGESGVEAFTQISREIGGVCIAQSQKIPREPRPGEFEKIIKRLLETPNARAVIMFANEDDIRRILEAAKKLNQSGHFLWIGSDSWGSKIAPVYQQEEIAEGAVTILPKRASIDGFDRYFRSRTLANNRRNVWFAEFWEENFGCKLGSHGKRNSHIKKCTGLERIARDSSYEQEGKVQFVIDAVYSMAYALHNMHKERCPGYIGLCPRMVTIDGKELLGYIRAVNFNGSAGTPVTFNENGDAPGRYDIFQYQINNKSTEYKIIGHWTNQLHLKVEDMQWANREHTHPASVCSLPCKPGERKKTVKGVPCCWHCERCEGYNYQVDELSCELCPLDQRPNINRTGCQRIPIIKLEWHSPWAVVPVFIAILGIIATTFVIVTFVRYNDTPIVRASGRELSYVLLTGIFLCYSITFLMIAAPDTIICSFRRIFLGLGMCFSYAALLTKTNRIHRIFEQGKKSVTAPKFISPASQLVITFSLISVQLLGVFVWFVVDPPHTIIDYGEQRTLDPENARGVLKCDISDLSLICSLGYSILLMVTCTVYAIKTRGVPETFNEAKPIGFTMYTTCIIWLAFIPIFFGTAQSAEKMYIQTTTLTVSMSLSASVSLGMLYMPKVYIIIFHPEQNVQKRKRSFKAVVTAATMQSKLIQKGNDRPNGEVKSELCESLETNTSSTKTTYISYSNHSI
# Assay: rat mGlu8 modulation via Gqi9 calcium signal, confirmation, counter-screen for GIRK activator project, cell-based, HEK293 rmGlu8, Gqi9 chimera, Fluo-4 calcium (AID 623869)
# Details: HEK293 rmGlu8/Gqi9 calcium flux, Fluo-4 fluorescence; glutamate at EC20 added after compound
# Procedure, shortened: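 Material: rat mGlu8 HEK-293 cells with transient Gqi9. Medium: HEPES-buffered HBSS, pH 7.4. Compound: one dose, 20 µM addition solution, 0.2% DMSO. Schedule: compound 4 min before glutamate, then 2 min recording. Technique: Fluo-4 calcium fluorescence sampled at 1 Hz.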
row,SMILES,outcome
1,O=C(Nc1ccc2[nH]c(=S)sc2c1)c1ccccc1,inactive; 0
2,O=C(NC(=S)Nc1ccc(N2CCCCC2)cc1)c1ccco1,inactive; 0
3,COCCNC(=O)CCCCCn1c(=S)[nH]c2ccccc2c1=O,inactive; 0
4,O=C(C1CCN(S(=O)(=O)c2cccc3cccnc23)CC1)N1CC=C(c2ccccc2)CC1,inactive; 0
5,CC(c1ccc(Cl)cc1)n1c(-c2ccc3ccccc3n2)n[nH]c1=S (stereo unspecified),inactive; 0
6,O=C1c2ccccc2NC(c2ccc(-c3cccc(Cl)c3)o2)N1O (stereo unspecified),inactive; 0
7,O=C1CC(C(F)(F)C(F)(F)C(F)(F)F)=Nc2ccccc2N1,inactive; 0
8,O=C(NC(=S)N1CCN(Cc2ccccc2)CC1)c1ccccc1,inactive; 0
9,COc1cc(/C=C(\C#N)C(=O)Nc2cccnc2)ccc1OC(C)C,active; 2
10,Cc1cc(NC(=O)c2c(F)cccc2Cl)n(-c2nc3ccccc3[nH]2)n1,inactive; 0
11,O=C(NC(=S)Nc1ccccc1Cl)c1csnn1,inactive; 0
12,O=c1c2cc(Cl)ccc2[nH]c(=S)n1Cc1ccco1,inactive; 0
13,CCCc1cc(-c2n[nH]c(=S)n2C(C)c2ccccc2)cs1 (stereo unspecified),inactive; 0
14,O=C(NC(=S)Nc1nc2c(s1)CCCC2)c1ccccc1,inactive; 0
15,C=CCNC(=S)Nc1sc2c(c1C(=O)OCC)CC(C(C)C)OC2 (stereo unspecified),inactive; 0
16,O=C(CC(O)(C(F)(F)F)C(F)(F)F)Nc1ccc(Cl)c(Cl)c1,active; 1
17,C/C(=N\NC(=O)c1ccccc1O)c1ccc(Br)s1,inactive; 0
18,COc1ccc(C2=Nn3c(nnc3C3CCCCC3)SC2)cc1OC,active; 2
19,COC(=O)c1ccc(NC(=S)NC(=O)c2c(Cl)cnn2C)cc1,inactive; 0
20,O=C(COc1ccccc1Cl)NC(=S)N1CCc2ccccc21,inactive; 0
21,CCc1nc(N2CCOCC2)c(C#N)c2c1CCCC2,active; 2
22,Cc1ccccc1C(=O)Nc1nc(=S)ss1,active; 1

row,SMILES,outcome
1,C=CCn1c(=S)[nH]c2sc3c(c2c1=O)CCC3,inactive; 0
2,O=C1OC2(CCCCC2)OC(=O)C1=CNc1nc2ccccc2s1,inactive; 0
3,COc1ccc(N2CCN(c3nc4c(c(=O)n(C)c(=O)n4C)n3Cc3ccccc3)CC2)cc1,inactive; 0
4,COc1ccc(C(=O)NC(=S)N(Cc2ccccc2)Cc2ccccc2)cc1,inactive; 0
5,Cc1cccc(OCC(=O)Nc2ccccc2N2CCN(C(=O)C(C)C)CC2)c1C,inactive; 0
6,CC(C)CNC(=S)NC(=O)c1ccccc1Cl,inactive; 0
7,O=C1NC(=S)/C(=C\c2ccc(-c3ccccc3Cl)o2)S1,inactive; 3
8,CCc1nc(SCC(=O)N2CC(=O)Nc3ccccc32)c2c(C)c(C)sc2n1,inactive; 0
9,Cc1cccc(C(=O)NC(=S)NNC(=O)c2cccs2)c1,active; 1
10,Cc1sc2nc(C(C)C)nc(SCC(=O)N3c4ccccc4CC3C)c2c1C (stereo unspecified),inactive; 0
11,CCOC(=O)c1c(NS(=O)(=O)Cc2ccccc2)sc2c1CCCC2,inactive; 0
12,Cc1ccc(NC(=S)c2nc3ccccc3[nH]2)cc1,inactive; 0
13,COc1ccc(CNc2nc(-c3cccnc3)nn2C(=O)c2ccco2)cc1,active; 2
14,Cc1cccc(C(=O)CC(=O)c2cc(Cl)ccc2O)c1,inactive; 0
15,CC1(C)CC(=O)C2=C(C1)OC(/N=C/N1CCOCC1)=C(C#N)C2c1ccccc1 (stereo unspecified),inactive; 0
16,O=c1c(-c2ccccc2)nc(-c2ccccc2)cn1O,inactive; 0
17,N#C/C(=C/C=C/c1ccccc1)C(=O)Nc1ccccc1,inactive; 0
18,Cc1[nH]n2c(=O)cc(C(C)(C)C)nc2c1-c1ccccc1,inactive; 0
19,Cc1ccccc1C(=O)Nc1ccccc1C(=O)N/N=C\c1ccco1,inactive; 0
20,COC(=O)C(C)N(C(=O)c1cccc2ccccc12)c1c(C)cccc1C (stereo unspecified),inactive; 0
21,CC(=O)c1cccc(NC(=S)NC(=O)c2cccc(Cl)c2)c1,inactive; 0
22,FC(F)(F)c1cccc(NC(=S)NC2CCCC2)c1,active; -1

row,SMILES,outcome
1,Cc1ccc(C)c(NC(=S)NNC(=O)c2csc(C(C)C)c2)c1,inactive; 0
2,COC(=O)c1cc(CSc2nc3ccc(C)cc3[nH]2)oc1C,inactive; 0
3,CCOc1ccc(-c2nc(-c3ccncc3)no2)cc1OCC,inactive; 0
4,Cc1cc(C)c2[nH]c(=S)cc(C)c2c1,inactive; 0
5,COc1cc(-c2nnc(CSc3nc4ccccc4s3)o2)cc(OC)c1OC,inactive; 0
6,Cc1ccc(C(=O)NNc2nc3ccccc3nc2C(F)(F)F)cc1,inactive; 0
7,COc1ccc(NC(=O)C(=O)NNC(=O)c2cccs2)cc1,inactive; 0
8,Cc1ccccc1C(=O)NNC(=S)NC(=O)COc1ccccc1,active; 1
9,CCn1nc(C(=O)OCC(=O)N2CCc3ccccc32)c2ccccc2c1=O,inactive; 0
10,O=C(NC(=S)NCCc1ccccc1)c1ccccc1,inactive; 0
11,C=CCN(CC=C)C(=S)NC(=O)/C=C/c1ccc(C)cc1,inactive; 0
12,COc1ccc(-c2cc(C(F)(F)F)c3c(n2)sc2c(O)cc(=O)[nH]c23)c(OC)c1,active; 2
13,Cc1ccc(NC(=S)NNc2ncc(C(F)(F)F)cc2Cl)c(C)c1,inactive; 0
14,CCOC(=O)c1sc2ncnc(NCc3ccco3)c2c1C,active; 2
15,Cc1ccc(CSc2ncnc3c2cnn3-c2ccc(C)cc2)cc1,inactive; 0
16,C/C(=N/NC(=O)c1cc(Cl)ccc1O)C12CC3CC(CC(C3)C1)C2,active; 1
17,C=CCN(CC=C)C(=S)NC(=O)c1ccc(OC)c(Br)c1,inactive; 0
18,Cc1cccc(C)c1NC(=S)NC(=O)CCc1ccccc1,inactive; 0
19,Brc1ccccc1-c1nnc2sc(-c3ccc4c(c3)OCCO4)nn12,inactive; 0
20,CCCN1C(=O)/C(=C/c2ccc(C)s2)NC1=S,inactive; 0
21,O=C(NC(=S)Nc1ccccc1)c1csnn1,inactive; 0
22,Cc1ccccc1C(=O)NC(=S)Nc1ccc(Oc2ccc(Cl)cc2)cc1,inactive; 4

row,SMILES,outcome
1,CCOC(=O)c1ccc(NC(=S)NC2CCCC2)cc1,inactive; 4
2,COc1ccccc1C(=O)NNC(=S)NC(=O)c1ccco1,inactive; 4
3,CC(=O)c1c(C)[nH]c(C(=O)CSc2ncnc3sc(-c4ccccc4)cc23)c1C,inactive; 0
4,O=C(NC(=S)N1CCc2ccccc21)c1ccccc1Br,inactive; 0
5,CCCCn1c(=S)[nH]c2c(oc3ccc(Cl)cc32)c1=O,inactive; 0
6,O=C(NC(=S)N1CCN(c2ccc([N+](=O)[O-])cc2)CC1)c1ccc(F)cc1,inactive; 0
7,FC(F)(F)c1cccc(N2CCN(C(=S)NC3CCCCC3)CC2)c1,inactive; 0
8,COc1ccc(N2CCCn3c2nc2c3c(=O)n(Cc3ccccc3F)c(=O)n2C)c(OC)c1,inactive; 0
9,Cc1ccc(C(=O)NNC(=S)NC(=O)c2ccc(Cl)cc2)cc1,inactive; 4
10,Cc1cccc(NC(=O)NC(=S)NC(=O)c2ccccc2)c1,inactive; 0
11,Cc1onc(-c2ccccc2)c1C(=O)NNC(=S)NC(=O)c1ccc(Br)cc1,active; 1
12,Oc1ccccc1CNc1ccc(Br)cn1,active; -1
13,COc1ccc(-c2nnc3sc(C4CCCCC4)nn23)cc1OC,active; 2
14,CC(C)c1nc(N2CCOCC2)c(C#N)c2c1CCCC2,inactive; 0
15,CCc1ccc(Nc2nc3ccccc3c(=O)s2)cc1,inactive; 0
16,COc1ccc(/C=N\NC(=S)SCN2C(=O)C3CCC(C)(C2=O)C3(C)C)cc1 (stereo unspecified),inactive; 0
17,COC(=O)c1sc(NC(=S)NC(=O)c2ccccc2)nc1C,inactive; 0
18,COC(=O)c1onc(C(=O)c2ccccc2)c1C(=O)OC,inactive; 0
19,CCCn1c(=O)c2ccccc2n2c(SCCOc3ccccc3F)nnc12,active; 2
20,CN(C)CCCNC(=O)c1ccc(-c2nc(-c3ccc(Cl)cc3)cs2)cc1,inactive; 0
